Published values pooled from the literature.
Each line is one published result; the experiments were not run side by side.

SMILES	assay	test system	conditions	quantity	result
CC(C)n1cc(C#N)c2cc(-n3cc(C(=O)O)cn3)ccc21		human, plasma	oral, 200 mg, single dose, fed, healthy volunteers	half-life	15 h
CO[C@@H]1[C@H](OC(=O)N2CC(CCN3CCOCC3)C2)CC[C@]2(CO2)[C@H]1[C@@]1(C)O[C@@H]1CC=C(C)C		human, plasma	subcutaneous, 2.4 mg, single dose, healthy volunteers	half-life	0.69 h
COCCOc1cnc2ccn([C@H](C)c3nnc4c(F)cc(-c5cnn(C)c5)cn34)c(=O)c2c1		human, plasma	oral, 25 mg, multiple doses, once daily, patients	half-life	6.3 h
CC(=O)N[C@@H](Cc1ccccc1)C(=O)N[C@@H](Cc1ccccc1)C(=O)N[C@@H](C)C(=O)N[C@@H](CC(C)C)C(=O)NCC(=O)N[C@@H](CC(C)C)C(=O)N[C@@H](C)C(=O)NCC(=O)N[C@@H](CC(=O)O)C(=O)N[C@@H](CC(=O)O)C(=O)O	chemical stability	human, plasma	1 mM, pH 7.4	half-life	8.64 h
CC(C)(O)c1ccccc1-c1ccc2[nH]c(/C=C/c3ccc(C(F)(F)F)cc3)nc2c1		male human, plasma	oral, 5 mg, single dose, fasted, healthy volunteers	half-life	29.9 h
CC(C)(C)c1ccc(O)c(CN(Cc2cc(C(C)(C)C)ccc2O)C2CCC(NC(N)=O)CC2)c1 (centres unmarked)		male C57BL/6 mouse, plasma	oral, 10 mg/kg, single dose	Vd	2.79 L
CCCCC(=O)OCOC(=O)C1CC(C)(C)N([O])C1(C)C (centres unmarked)	chemical stability	bovine, serum		half-life	0.817 h
CCn1c2ccccc2c2cc(-n3nncc3-c3ccccc3)ccc21		female BALB/c mouse, plasma	intraperitoneal, 10 mg/kg, single dose	Vd/F	~0.4 L
COc1ccc([C@@H]2CN(C(=O)[C@@H](O)CO)C[C@@]2(C)[C@@H](C)O)cc1OC1CN(c2ccc(C)cn2)C1		human, plasma	oral, 0.5 mg, single dose, healthy volunteers	half-life	11.9 h
Cn1cc(-c2ccc(S(=O)(=O)[C@@H]3C[C@@H](C(=O)NC4(C#N)CC4)N(C(=O)C4(C(F)(F)F)CC4)C3)c(C(F)(F)F)c2)cn1		human, plasma	oral, 100 mg, single dose, fasted, healthy volunteers	half-life	13.1 h
CC[C@H](C)[C@H](NC(=O)[C@H](CCC(=O)O)NC(=O)[C@H](CO)NC(=O)[C@@H](NC(=O)[C@@H](N)CO)C(C)C)C(=O)N[C@@H](CCC(N)=O)C(=O)N[C@@H](CC(C)C)C(=O)N[C@@H](CCSC)C(=O)N[C@@H](Cc1cnc[nH]1)C(=O)N[C@@H](CC(N)=O)C(=O)N[C@@H](CC(C)C)C(=O)NCC(=O)N[C@@H](CCCCN)C(=O)N[C@@H](Cc1cnc[nH]1)C(=O)N[C@@H](CC(C)C)C(=O)N[C@@H](CC(N)=O)C(=O)N[C@@H](CO)C(=O)N[C@@H](CCSC)C(=O)N[C@@H](CCC(=O)O)C(=O)N[C@@H](CCCN=C(N)N)C(=O)N[C@H](C(=O)N[C@@H](CCC(=O)O)C(=O)N[C@@H](Cc1c[nH]c2ccccc12)C(=O)N[C@@H](CC(C)C)C(=O)N[C@@H](CCCN=C(N)N)C(=O)N[C@@H](CCCCN)C(=O)N[C@@H](CCCCN)C(=O)N[C@@H](CC(C)C)C(=O)N[C@@H](CCC(N)=O)C(=O)N[C@@H](CC(=O)O)C(=O)N[C@H](C(=O)N[C@@H](Cc1cnc[nH]1)C(=O)N[C@@H](CC(N)=O)C(=O)N[C@@H](Cc1ccccc1)C(=O)O)C(C)C)C(C)C	chemical stability, HPLC	aqueous buffer	0.5 mg/mL, 5 min, pH 6.5	compound remaining	100%
